Two molecules from article PMC5473467 (Nature, 2017) can be followed below.

Molecules are shown by their SMILES.

Series [1] deals with C. parvum. The series is described as follows: C. parvum High Content Imaging. The class given is cell-based. To be noted: Cryptosporidium parvum, HCT-8, read-out: Cp HCI IC50. The essentials:
(§1)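 HCT-8 cells were kept in RPMI-1640 with 10% heat-inactivated horse serum. Oocysts were primed in 10 mM HCl in HBSS for 10 min at 37 °C, washed, then excysted in L-15/UltraCULTURE medium with 2 mM taurocholate, 10% horse serum and 200 μM ascorbate. Compound dilutions were made in taurocholate-free medium. EC50 came from ten-point threefold dose–response series.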

For series [2], the system named is C. parvum. The series is described as follows: C. parvum cytopathic effect. The note with it: for EC50: Cryptosporidium parvum, HCT-8, read-out: Cp CPE EC50. Type of series: cell-based, Cryptosporidium parvum. In a few lines:
as §1

For another series, the system named is C. hominis. The series is described as follows: C. hominis cytopathic effect. The class given is cell-based, Cryptosporidium hominis. The note with it: for EC50: Cryptosporidium hominis, HCT-8, read-out: Ch CPE EC50. In a few lines:
as §1

A further series can be described thus: in vitro. Type of series: cell-based. The note with it: human, HepG2 CC50, 96 hours.
The next series has as its system Pf 3D7. As to the kind of experiment: P. falciparum 3D7 growth inhibition. Type of series: cell-based. To be noted: Plasmodium falciparum, 3D7, read-out: Pf 3D7 IC50.
A further series deals with T1, CpPI(4)K (cgd8_4500) (Cryptosporidium parvum, UniProt Q5CVD3).
T1 sequence (Q5CVD3 1-1114): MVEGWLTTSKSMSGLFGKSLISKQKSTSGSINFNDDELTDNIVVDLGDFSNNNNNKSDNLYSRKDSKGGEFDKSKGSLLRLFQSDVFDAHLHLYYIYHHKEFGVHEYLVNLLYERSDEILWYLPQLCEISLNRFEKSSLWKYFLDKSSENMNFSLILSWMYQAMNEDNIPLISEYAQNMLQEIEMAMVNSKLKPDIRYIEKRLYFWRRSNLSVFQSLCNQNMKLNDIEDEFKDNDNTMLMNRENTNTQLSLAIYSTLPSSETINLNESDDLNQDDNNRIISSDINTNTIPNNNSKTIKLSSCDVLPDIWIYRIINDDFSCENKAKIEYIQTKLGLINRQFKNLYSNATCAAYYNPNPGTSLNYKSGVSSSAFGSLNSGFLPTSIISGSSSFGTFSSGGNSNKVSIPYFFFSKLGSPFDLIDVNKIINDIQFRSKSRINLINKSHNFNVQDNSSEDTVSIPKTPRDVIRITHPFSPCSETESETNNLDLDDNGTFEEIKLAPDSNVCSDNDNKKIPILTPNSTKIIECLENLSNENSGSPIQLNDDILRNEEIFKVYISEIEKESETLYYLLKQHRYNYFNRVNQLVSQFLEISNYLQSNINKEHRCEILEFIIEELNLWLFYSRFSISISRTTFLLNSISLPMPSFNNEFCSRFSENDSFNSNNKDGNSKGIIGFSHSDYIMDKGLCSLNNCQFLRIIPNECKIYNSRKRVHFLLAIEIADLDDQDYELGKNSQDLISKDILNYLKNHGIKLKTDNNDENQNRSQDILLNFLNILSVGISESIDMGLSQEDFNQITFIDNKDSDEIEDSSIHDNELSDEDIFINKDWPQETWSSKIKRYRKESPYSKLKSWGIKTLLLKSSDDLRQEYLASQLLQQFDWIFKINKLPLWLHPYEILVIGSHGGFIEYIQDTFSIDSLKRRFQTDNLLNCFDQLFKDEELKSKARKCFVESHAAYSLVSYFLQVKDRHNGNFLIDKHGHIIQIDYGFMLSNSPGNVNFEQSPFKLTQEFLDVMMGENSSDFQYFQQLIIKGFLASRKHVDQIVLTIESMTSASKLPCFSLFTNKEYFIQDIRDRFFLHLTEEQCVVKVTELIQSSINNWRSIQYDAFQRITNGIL
The series is described as follows: CpPI. The note with it: for IC50: Cp PI(4)K IC50, 3 μM ATP. Type of series: biochemical, C. parvum.

The next series concerns C. parvum UGA2 Fluc. The series is described as follows: Mouse model following tissue parasite load using whole-animal imaging. To be noted: 100 mg/kg daily from day 7. The class given is in vivo, IFN-γKO mice.

For the molecule `CS(=O)(=O)c1ccc(-c2cnc(N)c(-c3ccc(C(F)(F)F)nc3)c2)cc1` [MMV390048], the IC50 with C. parvum [1] was 13.4 µM. Also, in the series with C. parvum [2], the “activity against C. parvum” value was “inactive” and the EC50 is 12.8 ± 6.26 µM. In the series on C. hominis, the “activity against C. hominis” value was “inactive” and the EC50 turned out to be 11.8 ± 2.76 µM. In addition, the cytotoxic concentration (CC50) in the series “in vitro” amounted to 26.2 ± 16.1 µM. In addition, in the series with Pf 3D7, the IC50 was determined as 0.042 ± 0.022 µM. Besides, at CpPI(4)K (cgd8_4500), the “inhibition of CpPI(4)K enzymatic activity” value is listed as “do not inhibit” and the 50% inhibitory concentration (IC50) is 8.33 ± 2.35 µM.
With `CC(=O)Oc1ccccc1C(=O)Nc1ncc([N+](=O)[O-])s1` [Nitazoxanide], the half-inhibitory concentration (IC50) in the series on C. parvum [1] was 2.93 ± 0.808 µM; in the series with Pf 3D7 it was more than 10 µM; against CpPI(4)K (cgd8_4500), more than 10 µM. Also, the EC50 in the series with C. parvum [2] is 14.3 ± 7.13 µM; in the series with C. hominis, more than 20 µM. Also, in the series “in vitro”, it took 12.7 ± 2.38 µM to reach half-maximal cytotoxicity (CC50). In the series on C. parvum UGA2 Fluc, the “tissue load” value was “no change”.
